Test results from ChEMBL document CHEMBL3120154, “2-[N-Alkyl(R-phenyl)-aminomethyl]-3-phenyl-7-trifluoromethylquinoxalines as anticancer agents inhibitors of folate enzymes” (Eur J Med Chem, 2014).
Calls of active or inactive are those of the source. No cut-off for these calls is given here.

Legend:
[1] = target: T1, Dihydrofolate reductase (Homo sapiens, UniProt P00374); assay: Competitive inhibition of human dihydrofolate reductase by spectrophotometry
T1 sequence (P00374 whole entry): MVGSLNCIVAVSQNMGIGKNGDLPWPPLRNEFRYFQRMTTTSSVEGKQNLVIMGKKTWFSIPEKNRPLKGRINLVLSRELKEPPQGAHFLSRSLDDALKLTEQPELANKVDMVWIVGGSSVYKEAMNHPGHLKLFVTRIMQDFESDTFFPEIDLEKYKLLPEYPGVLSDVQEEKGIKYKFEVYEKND

[2] = tested on: SF-268; assay: Cytotoxicity against human SF268 cells assessed as cell growth at 10^-4 M after 48 hrs by alamar blue assay relative to untreated control; type: functional; conditions: SF-268, 48 h, read-out: Activity
Summary of the method: (§1)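 Three-cell-line prescreen at NCI. Each line was seeded and pre-incubated, then given a single concentration (10^-4 or 10^-5 M) and incubated for 48 h. The end-point was alamar blue. The value is percent growth of treated cells versus untreated control cells, with negative numbers indicating cell kill.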

[3] = tested on: MCF7; assay: Cytotoxicity against human MCF7 cells assessed as cell growth at 10^-4 M after 48 hrs by alamar blue assay relative to untreated control; type: functional; conditions: MCF7, 48 h, read-out: Activity
Summary of the method: (§2)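 Three-cell-line prescreen. Each line was inoculated and preincubated on a microtiter plate, then the agent was added at a single concentration (10^-4 or 10^-5 M) and incubated 48 h. Endpoint was measured with alamar blue, and growth is reported as a percentage of untreated control cells.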

[4] = tested on: NCI-H460; assay: Cytotoxicity against human NCI-H460 cells assessed as cell growth at 10^-4 M after 48 hrs by alamar blue assay relative to untreated control; type: functional; conditions: NCI-H460, 48 h, read-out: Activity; summary of the method: as §2
[5] = target: Dihydrofolate reductase (Homo sapiens) (UniProt P00374); assay: Competitive inhibition of human dihydrofolate reductase at 10 uM by spectrophotometry
[6] = tested on: MCF7; assay: Cytotoxicity against human MCF7 cells assessed as cell growth at 10^-5 M after 48 hrs by alamar blue assay relative to untreated control; type: functional; conditions: MCF7, 48 h, read-out: Activity; summary of the method: as §2
[7] = tested on: SF-268; assay: Cytotoxicity against human SF268 cells assessed as cell growth at 10^-5 M after 48 hrs by alamar blue assay relative to untreated control; type: functional; conditions: SF-268, 48 h, read-out: Activity; summary of the method: as §1
[8] = tested on: NCI-H460; assay: Cytotoxicity against human NCI-H460 cells assessed as cell growth at 10^-5 M after 48 hrs by alamar blue assay relative to untreated control; type: functional; conditions: NCI-H460, 48 h, read-out: Activity; summary of the method: as §2
[9] = target: Thymidylate synthase (Homo sapiens, UniProt P04818); assay: Competitive inhibition of human thymidylate synthase by spectrophotometry

SMILES | Ki [1] | inhibition [5] | Ki [9] | growth at 100 µM [2] | growth at 100 µM [3] | growth at 100 µM [4] | growth at 10 µM [6] | growth at 10 µM [7] | growth at 10 µM [8]
CCN(Cc1nc2cc(C(F)(F)F)ccc2nc1-c1ccccc1)c1ccc(OC(F)(F)F)cc1 | 5 µM |  |  | 85% | 61% | 83% |  |  | 
COc1ccc(N(C)Cc2nc3cc(C(F)(F)F)ccc3nc2-c2ccccc2)cc1OC | 8 µM |  |  | 103% | 54% | 88% |  |  | 
C#CCN(Cc1nc2cc(C(F)(F)F)ccc2nc1-c1ccccc1)c1ccccc1Cl | 2 µM |  |  | 87% | 102% | 101% |  |  | 
CCOC(=O)Cc1ccc(N(C)Cc2nc3cc(C(F)(F)F)ccc3nc2-c2ccccc2)cc1 |  | inactive |  | 107% | 105% | 125% |  |  | 
Cc1ccc(N(C)Cc2nc3cc(C(F)(F)F)ccc3nc2-c2ccccc2)cc1 | 11 µM |  |  |  |  |  | 115% | 121% | 116%
C#CCN(Cc1nc2cc(C(F)(F)F)ccc2nc1-c1ccccc1)c1ccc(C(F)(F)F)cc1F |  |  |  | 110% | 87% | 61% |  |  | 
C#CCN(Cc1nc2cc(C(F)(F)F)ccc2nc1-c1ccccc1)c1ccc(Cl)cc1 | 4 µM |  |  | 84% | 67% | 85% |  |  | 
CCN(Cc1nc2cc(C(F)(F)F)ccc2nc1-c1ccccc1)c1ccc(OC)cc1 | 7 µM |  |  | 89% | 54% | 63% |  |  | 
CCN(Cc1nc2cc(C(F)(F)F)ccc2nc1-c1ccccc1)c1cc(OC)c(OC)c(OC)c1 | 6 µM |  |  |  |  |  |  |  | 
C#CCN(Cc1nc2cc(C(F)(F)F)ccc2nc1-c1ccccc1)c1ccc(CC(=O)OCC)cc1 | 3 µM |  |  | 111% | 106% | 115% |  |  | 
CN(Cc1nc2cc(C(F)(F)F)ccc2nc1-c1ccccc1)c1ccc(F)cc1 | 5 µM |  |  | 125% | 180% | 119% |  |  | 

Further molecules by falling Ki [1], results first:

Ki [1] | inhibition [5] | Ki [9] | SMILES | growth at 100 µM [2] | growth at 100 µM [3] | growth at 100 µM [4] | growth at 10 µM [6] | growth at 10 µM [7] | growth at 10 µM [8]
5 µM |  |  | COc1cc(N(C)Cc2nc3cc(C(F)(F)F)ccc3nc2-c2ccccc2)cc(OC)c1OC | 97% | 61% | 77% |  |  | 
5 µM |  |  | CN(Cc1nc2cc(C(F)(F)F)ccc2nc1-c1ccccc1)c1ccc(Cl)cc1 |  |  |  | 109% | 108% | 118%
5 µM |  |  | CCN(Cc1nc2cc(C(F)(F)F)ccc2nc1-c1ccccc1)c1ccc(F)c(F)c1 |  |  |  | 73% | 94% | 81%
4 µM |  |  | CCN(Cc1nc2cc(C(F)(F)F)ccc2nc1-c1ccccc1)c1ccc(C)cc1 |  |  |  |  |  | 
4 µM |  | 0.27 µM | CN(Cc1nc2cc(C(F)(F)F)ccc2nc1-c1ccccc1)c1ccc(F)c(F)c1 |  |  |  | 114% | 97% | 88%
4 µM |  | 5 µM | C#CCN(Cc1nc2cc(C(F)(F)F)ccc2nc1-c1ccccc1)c1cc(OC)c(OC)c(OC)c1 | 102% | 64% | 104% |  |  | 
4 µM |  |  | CCOC(=O)CC[C@H](NC(=O)c1ccc(N(CC)Cc2nc3cc(C(F)(F)F)ccc3nc2-c2ccccc2)cc1)C(=O)OCC |  |  |  |  |  | 
3 µM |  |  | C#CCN(Cc1nc2cc(C(F)(F)F)ccc2nc1-c1ccccc1)c1ccc(OC)cc1 | 103% | 82% | 98% |  |  | 
3 µM |  |  | CCN(Cc1nc2cc(C(F)(F)F)ccc2nc1-c1ccccc1)c1ccc(Cl)cc1 | 81% | 46% | 68% |  |  | 
3 µM |  |  | C#CCN(Cc1nc2cc(C(F)(F)F)ccc2nc1-c1ccccc1)c1ccc(OC)c(OC)c1 | 109% | 119% | 80% |  |  | 
3 µM |  |  | CCN(Cc1nc2cc(C(F)(F)F)ccc2nc1-c1ccccc1)c1ccc(F)cc1 |  |  |  | 103% | 102% | 92%
3 µM |  |  | CCOC(=O)Cc1ccc(N(CC)Cc2nc3cc(C(F)(F)F)ccc3nc2-c2ccccc2)cc1 |  |  |  |  |  | 
3 µM |  |  | COc1ccc(N(C)Cc2nc3cc(C(F)(F)F)ccc3nc2-c2ccccc2)cc1 | 107% | 105% | 125% |  |  | 
3 µM |  |  | CN(Cc1nc2cc(C(F)(F)F)ccc2nc1-c1ccccc1)c1ccc(OC(F)(F)F)cc1 |  |  |  |  |  | 
0.2 µM |  |  | CCOC(=O)CC[C@H](NC(=O)c1ccc(N(C)Cc2nc3cc(C(F)(F)F)ccc3nc2-c2ccccc2)cc1)C(=O)OCC |  |  |  |  |  | 
